Test [1] in a line: Binding affinity at Beta-lactamase SHV2 G238S expressed in Escherichia coli DH10B cells. The method, boiled down:
(§1)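 Enzyme cloned in pBCSK(−), expressed in E. coli DH10B, purified, then further purified by size-exclusion HPLC; purity checked by SDS-PAGE. Ki found by competing increasing inhibitor concentrations against nitrocefin at 4–6 × Km in continuous spectrophotometric assays at room temperature. Percent inhibition was fitted to an equation using the nitrocefin Km.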

A further test has as its target T1, Beta-lactamase SHV-1 (Escherichia coli, UniProt P0AD63).
T1 sequence (P0AD63 whole entry): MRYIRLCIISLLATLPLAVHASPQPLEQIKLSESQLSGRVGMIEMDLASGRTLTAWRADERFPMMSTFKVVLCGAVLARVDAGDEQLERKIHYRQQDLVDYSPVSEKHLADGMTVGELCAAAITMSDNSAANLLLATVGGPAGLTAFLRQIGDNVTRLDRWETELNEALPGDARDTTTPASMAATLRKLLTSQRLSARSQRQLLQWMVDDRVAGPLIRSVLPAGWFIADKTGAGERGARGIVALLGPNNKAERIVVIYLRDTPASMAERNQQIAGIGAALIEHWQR
Description: Binding affinity at Beta-lactamase SHV1 expressed in Escherichia coli DH10B cells. The method, boiled down:
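SHV-1 cloned in pBCSK(−), expressed in E. coli DH10B and purified; purity checked by SDS-PAGE. Ki found by competing increasing inhibitor concentrations against nitrocefin at 4–6 × Km in continuous spectrophotometric assays at room temperature. Percent inhibition was fitted to an equation using the nitrocefin Km.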

For test [2], the target named is T2, SHV-5 extended spectrum beta-lactamase (Escherichia coli, UniProt Q6REX6).
T2 sequence (Q6REX6 whole entry): T1 sequence (P0AD63 whole entry) with L31Q, T231N, G234S, E235K, S265N
Nature of the test: Binding affinity at Beta-lactamase SHV5 expressed in Escherichia coli DH10B cells. The method, boiled down:
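Purified SHV-5 enzyme, expressed in E. coli DH10B from pBCSK(−); purity checked by SDS-PAGE. Ki from continuous spectrophotometric competition assays at room temperature: increasing inhibitor concentrations against nitrocefin at 4 to 6 times its Km. Percent inhibition fitted using the nitrocefin Km. Inhibition mode from full progress curves at varied nitrocefin, without inhibitor and at two inhibitor concentrations.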

Test [3] in a line: Binding affinity at Beta-lactamase D104K expressed in Escherichia coli DH10B cells. In a few lines: as §1
Test [4] in a line: Binding affinity at Beta-lactamase D104K G238S expressed in Escherichia coli DH10B cells. The method, boiled down: as §1

Residue numbers refer to the chain shown, from its start.

By Ki is commonly meant a measure of affinity in units of concentration, obtained from inhibition or displacement. Higher therefore signals lower affinity. Consider `CO/N=C(\C(=O)NCB(O)O)c1csc(N)n1` [CEFOTAXIME BATSI], for which the Ki in test [1] is 3.4 µM; at Beta-lactamase SHV-1, 8.9 µM; in test [2] it was 5 µM; in test [3], 5 µM; in test [4] it was 1.1 µM.

Turning to `CC(C)(O/N=C(\C(=O)NCB(O)O)c1csc(N)n1)C(=O)O` [CEFTAZIDIME BATSI], the inhibitory constant (Ki) in test [1] was found to be 6.8 µM; at Beta-lactamase SHV-1 it was 2.2 µM; in test [2] it was 4.5 µM; in test [3], 0.7 µM; in test [4], 4.5 µM.

As to `CC(=O)NCB(O)O` [ACETAMIDOMETHYLBORONIC ACID], the Ki in test [1] worked out at 330 µM; at Beta-lactamase SHV-1 it was 300 µM; in test [2], 360 µM; in test [3], 190 µM; in test [4] it was 300 µM.
